Compound activity deposited in PubChem BioAssay by Sanford-Burnham Center for Chemical Genomics.
Apaf-1 act – activators of human Apaf-1 apoptosome, primary screen, biochemical, DEVD-Rh110 fluorescence, uHTS; activity change, negative = activation, % at 20 µM; Apaf-1 apoptosome caspase-3 activation; active compounds read low; Apoptotic protease-activating factor 1 (Homo sapiens), O14727; actives 0.31% (n = 330,000);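 active = activity change at or below -40% at 20 µM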
Target sequence (O14727 whole entry, looked up): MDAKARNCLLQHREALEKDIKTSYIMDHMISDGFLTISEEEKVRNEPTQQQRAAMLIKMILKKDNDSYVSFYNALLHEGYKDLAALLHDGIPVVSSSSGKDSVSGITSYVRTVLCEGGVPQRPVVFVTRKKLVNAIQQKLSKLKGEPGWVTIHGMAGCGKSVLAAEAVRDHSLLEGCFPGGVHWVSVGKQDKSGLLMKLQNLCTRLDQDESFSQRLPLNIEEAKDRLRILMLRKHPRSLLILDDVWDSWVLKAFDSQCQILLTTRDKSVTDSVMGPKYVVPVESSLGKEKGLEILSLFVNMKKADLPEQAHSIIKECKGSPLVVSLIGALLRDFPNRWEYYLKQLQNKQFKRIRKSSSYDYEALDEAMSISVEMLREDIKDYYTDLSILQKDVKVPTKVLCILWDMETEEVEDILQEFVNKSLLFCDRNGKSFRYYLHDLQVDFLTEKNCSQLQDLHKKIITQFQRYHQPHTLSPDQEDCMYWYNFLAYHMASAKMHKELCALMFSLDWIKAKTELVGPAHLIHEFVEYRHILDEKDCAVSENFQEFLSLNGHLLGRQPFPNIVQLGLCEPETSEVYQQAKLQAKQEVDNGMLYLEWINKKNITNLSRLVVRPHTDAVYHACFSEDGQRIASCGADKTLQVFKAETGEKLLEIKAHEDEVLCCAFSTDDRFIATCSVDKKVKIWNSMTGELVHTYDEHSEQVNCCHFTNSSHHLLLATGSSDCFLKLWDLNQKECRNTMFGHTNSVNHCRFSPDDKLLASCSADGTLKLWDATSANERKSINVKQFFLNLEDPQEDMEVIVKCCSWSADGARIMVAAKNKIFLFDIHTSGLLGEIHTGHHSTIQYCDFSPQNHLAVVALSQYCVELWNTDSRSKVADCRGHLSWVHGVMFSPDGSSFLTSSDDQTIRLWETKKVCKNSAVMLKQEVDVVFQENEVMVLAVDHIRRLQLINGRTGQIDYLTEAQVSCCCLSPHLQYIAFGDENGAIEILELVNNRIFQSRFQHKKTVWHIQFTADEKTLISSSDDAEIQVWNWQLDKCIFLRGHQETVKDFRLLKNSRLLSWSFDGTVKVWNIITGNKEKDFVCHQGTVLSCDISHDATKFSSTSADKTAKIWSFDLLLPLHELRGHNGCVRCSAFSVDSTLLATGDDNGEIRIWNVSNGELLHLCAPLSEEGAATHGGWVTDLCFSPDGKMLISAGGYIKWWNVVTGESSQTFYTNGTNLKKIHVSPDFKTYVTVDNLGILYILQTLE
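System: Reconstituted apoptosome of Apaf-1, cytochrome c, caspase-9, procaspase-3 | Reagent: dATP, cytochrome c, and (Z-DEVD)2-Rh110 caspase-3 substrate | Times: 30 min compound preincubation and 50 min reaction, both room temperature | Detection: Caspase-3-released Rh110 fluorescence, 540 nm emission, 480 nm excitation | Measure: Caspase-3 activity via Apaf-1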
Numbers without * were called inactive. Only a sample is shown.

SMILES	Apaf-1 act
COCCn1c(SCC(=O)NNC(=O)c2cc(Cl)ccc2OC)nnc1-c1ccncc1	49
Nc1ccc(N)c(C(=O)O)c1	67
O=C(Cc1ccc(Br)cc1)Nc1ccccc1N1CCCC1	-66*
O=S(=O)(Nc1ccc(O)c2ccccc12)c1cccs1	52
COc1ccccc1Nc1cc2cc(Br)ccc2c(=O)[nH]1	97
C=C(C)C(=O)Nc1cccc(C2=NOC3(C2)C[C@H](C(N)=O)N(C(=O)CC#N)C3)c1 (stereo not given in full)	-166*
CC(=O)Nc1cc(OC(C)=O)c2nonc2c1OC(C)=O	98
NC(=NCCCCCCN=C(N)/N=C(\N)Nc1ccc(Cl)cc1)/N=C(\N)Nc1ccc(Cl)cc1	76
COc1cccc(-c2sc3ccccc3c2-c2ccc(OCCN3CCCCC3)cc2)c1	64
COc1ccc(CN(C)C(C)C(=O)Nc2ccc(S(=O)(=O)N3CCCC3)cc2)c(OC)c1OC (stereo not given)	-83*
COc1cccc(CN(C)C(=O)c2ccc(C)c(S(=O)(=O)N3CCCCC3)c2)c1	40
COc1ccc(/C=C2/C(=O)N(c3c(F)c(F)c(F)c(F)c3F)N=C2C)cc1	54
CC(CS(=O)(=O)c1ccc2c(c1)NC(=O)CS2)C(=O)NCc1ccccc1Cl (stereo not given)	-158*
Cc1ccc(C(=O)N/C(=C\c2ccc(-c3ccccc3[N+](=O)[O-])o2)C(=O)NCCCN2CCOCC2)cc1	65
CC[n+]1c(/C=C/N(C)c2ccccc2)n(-c2ccccc2)c2ccc(-c3nc4ccccc4s3)cc21	82
CC(=O)c1ccc(OCC(O)CN2CCN(Cc3ccc4c(c3)OCO4)CC2)cc1 (stereo not given)	0
O=C(CCn1c2c(c3ccccc31)CCCC2)NNC(=O)c1ccc([N+](=O)[O-])cc1	81
C[C@@H](CN1C2=NC[C@H](Cc3ccccc3)N2C[C@H]1Cc1ccc(O)cc1)NC(=O)CCC1CCCCC1	41
COc1ccc(CCN(C)C(=O)C2CC(=O)N(Cc3ccc(C)cc3)C2)cc1OC (stereo not given)	56
Cc1cc2cc(CNC(=S)Nc3ccc(OC(F)(F)F)cc3)ccc2n1C	59
NC1=NC[C@@H](Cc2ccc(O)cc2)N1CCCCC1CCCCC1	51
OC(c1cc(C(F)(F)F)nc2c(C(F)(F)F)cccc12)C1CCCCN1 (stereo not given)	48
CCOC(=O)C1CCCN(c2cc(NCCCO)c([N+](=O)[O-])c3nonc23)C1 (stereo not given)	40
Cc1ccc(C)c(NC(=O)/C(C#N)=C/c2ccc(Sc3nncn3C)c([N+](=O)[O-])c2)c1	-217*
CCOc1ccc(-n2nc3ccc(N)cc3n2)cc1	84
SMILES	Apaf-1 act
c1ccc2c(NCCCN3CCOCC3)c3ccccc3nc2c1	-63*
CC1(C)OC(C)(C)/C(=C/Nc2ccc(O)cc2)C1=O	48
S=C(NCc1ccc2c(c1)OCO2)Nc1ccc2nsnc2c1	62
COC(=O)CCCC1=CC2=C(c3ccccc3)C(=O)C(C)(OC(=O)C3CCCC3)C(=O)C2=CN1CC(C)C (stereo not given)	41
O=C(NNc1cc(N2CCOCC2)nc(N2CCOCC2)n1)c1ccc(Cl)cc1Cl	47
CC(=O)Nc1ccc(S(=O)(=O)NC2(C(F)(F)F)NC(=O)N(c3ccc(Cl)cc3)C2=O)cc1 (stereo not given)	-58*
COc1cccc(NC(=O)c2cc(C(=O)Nc3cccc(OC)c3)n(C)n2)c1	41
O=S(=O)(c1cccc2cccnc12)N1CCCCC1	-44*
CCOC(=O)c1c2ccc(OCC(=O)NN)cc2n2ccccc12	42
CCN(CC(=O)Nc1cc(S(=O)(=O)N2CCOCC2)ccc1Cl)Cc1ccccc1	42
CCCCCc1ccc(OCCC[n+]2ccccc2)c(CCCCC)c1	66
c1ccc2c(c1)CCN(C1=Nc3cccc4cccc1c34)C2	43
O=C1c2c(O)ccc(O)c2C(=O)c2c(NCCNCCO)ccc(NCCNCCO)c21	78
